A short description of data set [1]: Single-dose plasma and skin-tissue pharmacokinetics of daptomycin in rats. It is filed as in vivo, rat. In outline: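 Rats (10 weeks), scalp depilated, sevoflurane-anaesthetised; test compound 10 mg/mL in saline s.c. Blood and 10×15 mm scalp skin sampled 1, 3, 5, 8, 12 h (3/time point); skin homogenised in 9 vol 1% phosphate buffer pH 6.0, extracted 4°C 18 h. Acetonitrile precipitation, mefenamic acid internal standard; C8 HPLC, UV 214 nm. Cmax/Tmax observed; AUC, MRT by trapezoidal rule; mean ± SD.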

For data set [2] the following is noted: cited from earlier work.
The conditions of data set [3]: human plasma; cited from earlier work.
The conditions of data set [4]: cited from earlier work; for AUC24 h in plasma: rat.
The mark [5] stands for this setting: male, Wistar, rat, plasma, sc, 50 mg/kg, SD.

Where two headings read alike, the source gives them in different places.

With `CCCCCCCCCC(=O)N[C@@H](Cc1c[nH]c2ccccc12)C(=O)N[C@H](CC(N)=O)C(=O)N[C@@H](CC(=O)O)C(=O)N[C@@H]1C(=O)NCC(=O)N[C@@H](CCCN)C(=O)N[C@@H](CC(=O)O)C(=O)N[C@H](C)C(=O)N[C@@H](CC(=O)O)C(=O)NCC(=O)N[C@H](CO)C(=O)N[C@@H]([C@H](C)CC(=O)O)C(=O)N[C@@H](CC(=O)c2ccccc2N)C(=O)O[C@@H]1C` [daptomycin], the Tmax skin tissue in data set [1] (male Wistar rats, single subcutaneous 50 mg/kg, skin tissue) stood at 3.0 h. Moreover, the Tmax – broadly, the time at which the peak concentration occurs – in data set [1] (male, Wistar, rat, plasma, sc, 50 mg/kg) came to 3 h. Moreover, in data set [1] (setting [5]), the AUC(0-inf) (usually total exposure, with the tail of the curve extrapolated) worked out at 812 ± 31.9 µg·h/mL; the concentration peaked (Cmax) at 176 ± 6.3 µg/mL; the MRT (commonly the average time that molecules of a dose stay in the body) amounted to 2.28 ± 0.33 h; the half-life – broadly, how long it takes for the measured level to halve – was 1.58 ± 0.23 h. In addition, the “Protein binding in rat serum” value in data set [2] was 89.3%. The “Plasma protein binding in humans” value in data set [3] was 92%. In data set [4] (rat plasma, previous studies), the t½ – broadly, how long it takes for the measured level to halve – was 1.6 to 2.9 h. For the same compound, the “AUC24 h in plasma” value in data set [4] (intraperitoneal dose of 30 mg/kg/day) is 558 µg·h/mL. The “AUC24 h in plasma” value in data set [4] (subcutaneous dose of 40 mg/kg/day) was 605 µg·h/mL.

(Values after paper PMC4445693 (Clinical Pharmacology : Advances and Applications, 2015).)
